From PubChem BioAssay AID623885 (Vanderbilt Specialized Chemistry Center, 2012)
Active and inactive are the calls of the source.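 How the source made its calls: active means mean half-maximal effective concentration under 30 µM; inactive means the rest.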

Molecular target: Metabotropic glutamate receptor 3 (Rattus norvegicus) (UniProt P31422)
Test: inhibition of glutamate response at mGlu3 – thallium flux, HEK/GIRK cells, rat, dose response (AID 623885)
Conditions: HEK293 GIRK rat mGlu3, thallium flux fluorescence; for percent of glutamate max response: at 30 µM (top of the series)
In short: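 Material: HEK cells stably co-expressing GIRK channels, M4 muscarinic receptor, rat mGlu3. Probe or stimulus: thallium-containing buffer with or without agonist. Timing: dye loading 1 h room temperature, compounds ~2.5 min. Signal: thallium influx through GIRK, FluoZin-2 AM fluorescence. Read-out: baseline-normalized fluorescence slope 5–15 s post thallium/agonist, four-parameter logistic fit.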

Chain of Metabotropic glutamate receptor 3 (Rattus norvegicus) (P31422 whole entry, looked up): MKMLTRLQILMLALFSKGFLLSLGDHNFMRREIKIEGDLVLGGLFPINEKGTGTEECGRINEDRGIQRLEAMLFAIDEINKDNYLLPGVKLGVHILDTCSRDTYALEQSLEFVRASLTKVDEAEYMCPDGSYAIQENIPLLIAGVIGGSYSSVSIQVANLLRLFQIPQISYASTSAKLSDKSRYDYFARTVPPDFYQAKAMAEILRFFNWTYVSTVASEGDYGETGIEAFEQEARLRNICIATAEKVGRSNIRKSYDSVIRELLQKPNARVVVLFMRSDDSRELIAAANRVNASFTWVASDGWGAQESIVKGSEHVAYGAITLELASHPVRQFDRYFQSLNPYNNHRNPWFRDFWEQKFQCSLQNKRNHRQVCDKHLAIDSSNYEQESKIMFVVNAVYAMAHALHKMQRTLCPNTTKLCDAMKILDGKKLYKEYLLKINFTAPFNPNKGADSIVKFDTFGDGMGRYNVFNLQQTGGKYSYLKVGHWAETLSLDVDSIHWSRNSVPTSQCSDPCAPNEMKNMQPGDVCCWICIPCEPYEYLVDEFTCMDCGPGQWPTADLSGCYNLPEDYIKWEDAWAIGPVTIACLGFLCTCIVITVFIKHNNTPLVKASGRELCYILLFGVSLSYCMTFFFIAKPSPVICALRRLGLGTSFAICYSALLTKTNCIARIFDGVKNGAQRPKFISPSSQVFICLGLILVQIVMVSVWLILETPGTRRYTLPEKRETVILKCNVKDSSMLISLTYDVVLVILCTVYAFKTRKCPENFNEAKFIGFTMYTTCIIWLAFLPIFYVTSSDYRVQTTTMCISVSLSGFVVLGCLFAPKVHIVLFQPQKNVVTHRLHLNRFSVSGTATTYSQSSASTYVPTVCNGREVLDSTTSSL

Row | percent of glutamate max response | IC50 [µM] | SMILES
1 | inactive |  | CC(O)(C#Cc1ccc(C(=O)N2CCC(O)CC2)cc1)c1cccc(F)c1 (configuration not stated)
2 | 4.33 |  | O=C(c1ccc(C#CCC2CCCCC2)cc1)N1CCC(O)CC1
3 | inactive |  | O=C(c1ccc(C#CC2(O)CCCCC2)cc1)N1CCC(O)CC1
4 | 37 |  | O=C(c1ccc(C#CC2CCCCC2)cc1)N1CCC(O)CC1
5 | inactive |  | CCCC(O)C#Cc1ccc(C(=O)N2CCC(O)CC2)cc1 (configuration not stated)
6 | inactive |  | CC(O)CC#Cc1ccc(C(=O)N2CCC(O)CC2)cc1 (configuration not stated)
7 | inactive |  | O=C(c1ccc(C#CCCCCO)cc1)N1CCC(O)CC1
8 |  | 3.46 | COc1ccc(C#Cc2ccc(C(=O)N3CCC[C@H](CO)C3)cc2)cc1
9 | inactive |  | CC(C)(O)C#Cc1ccc(C(=O)N2CCC(O)CC2)cc1
10 | 76.2 |  | COc1ccc(C#Cc2ccc(C(=O)N3CC(O)C3)cc2)cc1
11 | inactive |  | COc1ccc(C#Cc2ccc(C(=O)N3C[C@H]4C[C@@H]3CN4C(=O)OC(C)(C)C)cc2)cc1
12 | inactive |  | COc1ccc(C#Cc2ccc(C(=O)NCCC3=CCCCC3)cc2)cc1
13 | 17.5 |  | N#Cc1ccc(C#Cc2ccc(C(=O)N3CCC(O)CC3)cc2)cc1
14 | inactive |  | O=C(c1ccc(C#CC2CCCC2)cc1)N1CCC(O)CC1
15 | 31.5 |  | COc1ccc(C#Cc2ccc(C(=O)N3CCC3)cc2)cc1
16 | 51.4 |  | CC(C)(C)NC(=O)CN1CCc2cc(C#Cc3ccccc3)ccc2C1=O
17 | 11.6 |  | O=C(c1ccc(C#Cc2ccccc2)cc1)N1CCC(O)CC1
18 | inactive |  | O=C(c1ccc(I)cc1)N1CCC(O)CC1
19 | 34 |  | O=C(c1ccc(C#CCC2CCCC2)cc1)N1CCC(O)CC1
20 | inactive |  | O=C(c1ccc(C#Cc2ccncc2)cc1)N1CCC(O)CC1
21 | inactive |  | CC(=O)OCC#Cc1ccc(C(=O)N2CCC(O)CC2)cc1
22 | inactive |  | COc1ccc(C#Cc2ccc(C(=O)NCCO)cc2)cc1
